# Test results from ChEMBL document CHEMBL4118256, “Second Generation of Mannich Base-Type Derivatives with in Vivo Activity against Trypanosoma cruzi” (J Med Chem, 2018).
# System: Trypanosoma cruzi
# Assay: Trypanocidal activity against Trypanosoma cruzi TINF/CH/1956/Tulahuen DTU 6 epimastigotes after 48 hrs by resazurin dye based assay
# Format: functional, organism-based
# Settings: TINF/CH/1956/Tulahuen DTU 6, 48 h
# Method in brief: (§1)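 Exponential-phase epimastigotes were seeded at 5×10^5 mL^-1 with compounds at 100–0.2 µM (DMSO 0.01% v/v) at 28 °C. After 48 h, resazurin was added for another 24 h. SDS was then added and absorbance read at 570 and 600 nm.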
row,Compound,IC50
1,O=C(CCN1CCN(c2ccc(C(F)(F)F)cc2)CC1)c1ccccc1,24.9 µM
2,O=C(CCN1CCN(c2ccc(F)cc2)CC1)c1ccccc1,94.1 µM
3,O=C(CCN1CCN(c2ccc(F)cc2)CC1)c1ccc(F)c(Br)c1,41.4 µM
4,O=C(CCN1CCN(c2ccc([N+](=O)[O-])cc2)CC1)c1ccc(F)c(Cl)c1,41.5 µM
5,O=C(CCN1CCN(c2ccc(F)cc2)CC1)c1ccc(C(F)(F)F)cc1,60.3 µM
6,COc1ccc(C(=O)CCN2CCN(Cc3cccc(F)c3)CC2)cc1OC,40.8 µM

# System: Vero
# Assay: Cytotoxicity against African green monkey Vero cells assessed as reduction in cell viability after 72 hrs by resazurin dye based assay
# Settings: Chlorocebus sabaeus
# Method in brief: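 Vero monkey kidney cells grown at 37 °C, 5 % CO2, in RPMI with 10 % heat-inactivated FBS. Seeded at 1.25 × 10^4 mL-1 with compound at 1000 to 1 µM (DMSO 0.01 % v/v). After 48 h, resazurin added for a further 24 h, then SDS. Absorbance read at 570/600 nm. IC50 from triplicates in four separate determinations.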
row,Compound,IC50
1,O=C(CCN1CCN(c2ccc(C(F)(F)F)cc2)CC1)c1ccccc1,15.7 µM
2,O=C(CCN1CCN(c2ccc(F)cc2)CC1)c1ccccc1,13.4 µM
3,O=C(CCN1CCN(c2ccc(F)cc2)CC1)c1ccc(F)c(Br)c1,352 µM
4,O=C(CCN1CCN(c2ccc([N+](=O)[O-])cc2)CC1)c1ccc(F)c(Cl)c1,116 µM
5,O=C(CCN1CCN(c2ccc(F)cc2)CC1)c1ccc(C(F)(F)F)cc1,28.5 µM
6,COc1ccc(C(=O)CCN2CCN(Cc3cccc(F)c3)CC2)cc1OC,22.4 µM

# System: not listed separately
# Assay: Selectivity index, ratio of IC50 for African green monkey Vero cells to IC50 for Trypanosoma cruzi TINF/CH/1956/Tulahuen DTU 6 epimastigotes
# Format: toxicity
# Settings: read-out: Ratio IC50
# Method in brief: (§2)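 SI is Vero IC50 divided by the IC50 for the stated parasite form. For Vero cytotoxicity, cells were seeded at 1.25×10^4 mL^-1 with compounds at 1000–1 µM, incubated 48 h, then given resazurin for a further 24 h (72 h total), with absorbance read at 570/600 nm. Triplicate, four determinations.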
row,Compound,selectivity ratio
1,O=C(CCN1CCN(c2ccc(C(F)(F)F)cc2)CC1)c1ccccc1,0.6
2,O=C(CCN1CCN(c2ccc(F)cc2)CC1)c1ccccc1,0.1
3,O=C(CCN1CCN(c2ccc(F)cc2)CC1)c1ccc(F)c(Br)c1,8.5
4,O=C(CCN1CCN(c2ccc([N+](=O)[O-])cc2)CC1)c1ccc(F)c(Cl)c1,2.8
5,O=C(CCN1CCN(c2ccc(F)cc2)CC1)c1ccc(C(F)(F)F)cc1,0.5
6,COc1ccc(C(=O)CCN2CCN(Cc3cccc(F)c3)CC2)cc1OC,0.6

# System: not listed separately
# Assay: Selectivity index, ratio of IC50 for African green monkey Vero cells to IC50 for Trypanosoma cruzi IRHOD/CO/2008/SN3 DTU 1 epimastigotes
# Format: toxicity
# Settings: read-out: Ratio IC50
# Method in brief: as §2
row,Compound,selectivity ratio
1,O=C(CCN1CCN(c2ccc(C(F)(F)F)cc2)CC1)c1ccccc1,1
2,O=C(CCN1CCN(c2ccc(F)cc2)CC1)c1ccccc1,0.4
3,O=C(CCN1CCN(c2ccc(F)cc2)CC1)c1ccc(F)c(Br)c1,8.3
4,O=C(CCN1CCN(c2ccc([N+](=O)[O-])cc2)CC1)c1ccc(F)c(Cl)c1,2.3
5,O=C(CCN1CCN(c2ccc(F)cc2)CC1)c1ccc(C(F)(F)F)cc1,0.4
6,COc1ccc(C(=O)CCN2CCN(Cc3cccc(F)c3)CC2)cc1OC,0.5

# System: not listed separately
# Assay: Selectivity index, ratio of IC50 for African green monkey Vero cells to IC50 for Trypanosoma cruzi MHOM/Pe/2011/Arequipa DTU 5 epimastigotes
# Format: toxicity
# Settings: read-out: Ratio IC50
# Method in brief: as §2
row,Compound,selectivity ratio
1,O=C(CCN1CCN(c2ccc(C(F)(F)F)cc2)CC1)c1ccccc1,1.2
2,O=C(CCN1CCN(c2ccc(F)cc2)CC1)c1ccccc1,0.2
3,O=C(CCN1CCN(c2ccc(F)cc2)CC1)c1ccc(F)c(Br)c1,9.1
4,O=C(CCN1CCN(c2ccc([N+](=O)[O-])cc2)CC1)c1ccc(F)c(Cl)c1,3.4
5,O=C(CCN1CCN(c2ccc(F)cc2)CC1)c1ccc(C(F)(F)F)cc1,0.8
6,COc1ccc(C(=O)CCN2CCN(Cc3cccc(F)c3)CC2)cc1OC,0.5

# System: Trypanosoma cruzi
# Assay: Trypanocidal activity against Trypanosoma cruzi MHOM/Pe/2011/Arequipa DTU 5 epimastigotes after 48 hrs by resazurin dye based assay
# Format: functional, organism-based
# Settings: MHOM/Pe/2011/Arequipa DTU 5, 48 h
# Method in brief: as §1
row,Compound,IC50
1,O=C(CCN1CCN(c2ccc(C(F)(F)F)cc2)CC1)c1ccccc1,12.8 µM
2,O=C(CCN1CCN(c2ccc(F)cc2)CC1)c1ccccc1,65.7 µM
3,O=C(CCN1CCN(c2ccc(F)cc2)CC1)c1ccc(F)c(Br)c1,38.8 µM
4,O=C(CCN1CCN(c2ccc([N+](=O)[O-])cc2)CC1)c1ccc(F)c(Cl)c1,34.2 µM
5,O=C(CCN1CCN(c2ccc(F)cc2)CC1)c1ccc(C(F)(F)F)cc1,36.9 µM
6,COc1ccc(C(=O)CCN2CCN(Cc3cccc(F)c3)CC2)cc1OC,49 µM

# System: Trypanosoma cruzi
# Assay: Trypanocidal activity against Trypanosoma cruzi IRHOD/CO/2008/SN3 DTU 1 epimastigotes after 48 hrs by resazurin dye based assay
# Format: functional, organism-based
# Settings: IRHOD/CO/2008/SN3 DTU 1, 48 h
# Method in brief: as §1
row,Compound,IC50
1,O=C(CCN1CCN(c2ccc(C(F)(F)F)cc2)CC1)c1ccccc1,16.2 µM
2,O=C(CCN1CCN(c2ccc(F)cc2)CC1)c1ccccc1,32.9 µM
3,O=C(CCN1CCN(c2ccc(F)cc2)CC1)c1ccc(F)c(Br)c1,42.4 µM
4,O=C(CCN1CCN(c2ccc([N+](=O)[O-])cc2)CC1)c1ccc(F)c(Cl)c1,51 µM
5,O=C(CCN1CCN(c2ccc(F)cc2)CC1)c1ccc(C(F)(F)F)cc1,66.4 µM
6,COc1ccc(C(=O)CCN2CCN(Cc3cccc(F)c3)CC2)cc1OC,48 µM
